Measured values taken from ChEMBL document CHEMBL4400513, “Aurone derivatives as promising antibacterial agents against resistant Gram-positive pathogens” (Eur J Med Chem, 2019).
pIC50: −log10 of the molar value. Values after ≈ are worked out from the molar mass of the structure shown. Active and inactive are the calls of the source. The calls are words filed in the database; no cut-off is given here.

How the values were obtained:
[1] = tested on: Lactococcus lactis; assay: Bactericidal activity against Lactococcus lactis in aerobic condition; format: functional, organism-based
Method in brief: (§1)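 From the MIC plates, 10 µL from each well without growth was streaked onto agar suited to the organism and incubated under that organism's growth conditions. Colonies were then counted; MBC = lowest concentration allowing ≤1 colony, i.e. killing 99.9% of bacteria.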

[2] = tested on: Aspergillus niger; assay: Antifungal activity against Aspergillus niger after 48 hrs by two-fold serial dilutions method; format: functional
Method in brief: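 Two-fold serial dilution MIC, 0 to 500 µM, from 200 mM DMSO stocks; 0.2% DMSO final as vehicle control. Inoculum about 10^5 cells/mL. Organism maintained on potato dextrose agar and in RPMI. Plates incubated 48 h at 35 °C, then OD600 read; MIC taken as lowest concentration with no visible growth; n = 3 independent runs.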

[3] = tested on: Clostridium botulinum; assay: Antimicrobial activity against Clostridium botulinum after 18 to 24 hrs in anaerobic condition by two-fold serial dilutions method; format: functional
[4] = tested on: IMR-90; assay: Cytotoxicity against human IMR90 cells assessed as reduction in cell viability after 48 hrs by Resazurin dye-based assay; conditions: for pIC50: Homo sapiens, IMR-90, 48 h; for Activity: human, imr-90, 48 h
Method in brief: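 Normal human lung epithelial (BEAS-2B) and lung fibroblast (IMR-90) cells were grown in DMEM with 10% FCS. Cells were seeded at ~10^4/well, grown to confluence (48–72 h), then exposed to increasing concentrations for 48 h at 37 °C, 5% CO2, with 0.2% DMSO as control. Resazurin was added for 4 h and fluorescence read at 530/590 nm. Viability was normalized to DMSO wells and IC50 calculated.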

[5] = tested on: Pseudomonas aeruginosa; assay: Bactericidal activity against Pseudomonas aeruginosa in aerobic condition; format: functional, organism-based
Method in brief: (§2)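 MH broth; log-phase bacteria (OD600 ~0.6) diluted to ~10^5 bacteria/mL and exposed to two-fold serial dilutions (0–500 µM; 0.2% DMSO final as vehicle control) at 37 °C, aerobic, 18–24 h. MIC is the lowest concentration preventing visible growth (OD600). MBC is found by streaking 10 µL from no-growth wells onto agar; the MBC is the concentration where ≤1 colony grew. n = 3.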

[6] = tested on: Klebsiella variicola; assay: Bactericidal activity against Klebsiella variicola in aerobic condition; format: functional, organism-based; method in brief: as §1
[7] = tested on: Penicillium verrucosum; assay: Antifungal activity against Penicillium verrucosum after 2 to 5 days by two-fold serial dilutions method; format: functional
Method in brief: (§3)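 Broth two-fold serial dilution MIC, 0 to 500 µM (1:2 steps), from 200 mM DMSO stocks; 0.2% DMSO final as vehicle control. Inoculum about 10^5 cells/mL. Strains maintained on potato dextrose agar and in RPMI medium. Plates held at room temperature for 2 to 5 days, OD600 read; MIC = lowest concentration preventing visible growth; independent triplicate.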

[8] = tested on: Escherichia coli; assay: Bactericidal activity against Escherichia coli […] K88 in aerobic condition; format: functional, organism-based
[9] = tested on: Acinetobacter baumannii; assay: Antimicrobial activity against Acinetobacter baumannii MRS after 18 to 24 hrs in aerobic condition by two-fold serial dilutions method; format: functional
Method in brief: (§4)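 Colonies grown overnight (~16 h) in Mueller-Hinton broth at 37 °C, 200 rpm, diluted 1/100 and grown to log phase (OD600 ~0.6), then diluted to ~10^5 bacteria/mL. Exposed to 0 to 500 µM in 1:2 series (0.2% DMSO final control), aerobic, 37 °C, 18–24 h. OD600 read; MIC = lowest concentration without visible growth; n = 3.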

[10] = tested on: Fusarium oxysporum; assay: Fungicidal activity against Fusarium oxysporum; format: functional, organism-based
Method in brief: (§5)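 Filamentous fungi grown on potato dextrose agar and tested in RPMI medium with two-fold serial dilutions (0–500 µM, 0.2% DMSO final). Plates held at room temperature for 2 to 5 days, then OD600 read; MIC taken as the lowest concentration with no visible growth. The fungicidal endpoint is ≤1 colony after streaking 10 µL of no-growth wells on agar. n = 3.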

[11] = tested on: Mycolicibacterium smegmatis; assay: Antimicrobial activity against Mycobacterium smegmatis after 18 to 24 hrs in anaerobic condition by two-fold serial dilutions method; format: functional
[12] = tested on: Fusarium verticillioides; assay: Fungicidal activity against Fusarium verticillioides; format: functional, organism-based; method in brief: as §5
[13] = tested on: Fusarium graminearum; assay: Fungicidal activity against Fusarium graminearum; format: functional, organism-based
[14] = tested on: Stachybotrys chartarum; assay: Antifungal activity against Stachybotrys chartarum after 2 to 5 days by two-fold serial dilutions method; format: functional; method in brief: as §3
[15] = tested on: Citrobacter farmeri; assay: Bactericidal activity against Citrobacter farmeri in aerobic condition; format: functional, organism-based; method in brief: as §1
[16] = tested on: Pseudomonas aeruginosa; assay: Antimicrobial activity against Pseudomonas aeruginosa after 18 to 24 hrs in aerobic condition by two-fold serial dilutions method; format: functional; method in brief: as §4
[17] = tested on: Aspergillus ochraceus; assay: Fungicidal activity against Aspergillus ochraceus; format: functional, organism-based; method in brief: as §5
[18] = tested on: Salmonella enterica; assay: Antimicrobial activity against Salmonella enterica after 18 to 24 hrs in aerobic condition by two-fold serial dilutions method; format: functional; method in brief: as §4
[19] = tested on: Bacillus subtilis; assay: Antimicrobial activity against Bacillus subtilis after 18 to 24 hrs in aerobic condition by two-fold serial dilutions method; format: functional; method in brief: as §4
[20] = tested on: Lactococcus lactis; assay: Antimicrobial activity against Lactococcus lactis after 18 to 24 hrs in aerobic condition by two-fold serial dilutions method; format: functional; method in brief: as §4
[21] = tested on: Klebsiella pneumoniae; assay: Bactericidal activity against Klebsiella pneumoniae in aerobic condition; format: functional, organism-based; method in brief: as §1
[22] = tested on: Candida albicans; assay: Fungicidal activity against Candida albicans; format: functional, organism-based
Method in brief: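 C. albicans in RPMI buffered with 0.165 M MOPS (pH 7.0). Two-fold serial dilutions from 0 to 500 µM, 0.2% DMSO final. Plates incubated at 35 °C for 24 h; OD600 read, MIC taken as the lowest concentration with no visible growth. Fungicidal concentration defined by ≤1 colony after streaking 10 µL of no-growth wells on agar. n = 3.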

[23] = tested on: Shigella flexneri; assay: Bactericidal activity against Shigella flexneri in aerobic condition; format: functional, organism-based; method in brief: as §2
[24] = tested on: Clostridium perfringens; assay: Induction of cell membrane permeability in Clostridium perfringens assessed as membrane integrity after 240 mins in anaerobic condition by propidium iodide staining-based assay relative to control; format: functional
Method in brief: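 Log-phase bacteria resuspended in PBS at about 10^9/mL with propidium iodide 60 µM final, mixed 1:1 with two-fold serial dilutions of compound. Fluorescence (ex 530/em 590 nm) recorded over 240 min at 37 °C anaerobically. Normalised to CTAB 300 µM or nisin at 5× MIC (100% permeabilization); DMSO as vehicle. Triplicate.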

[25] = tested on: Acinetobacter baumannii; assay: Bactericidal activity against Acinetobacter baumannii in aerobic condition; format: functional, organism-based; method in brief: as §1
[26] = tested on: Fusarium verticillioides; assay: Antifungal activity against Fusarium verticillioides after 2 to 5 days by two-fold serial dilutions method; format: functional; method in brief: as §3
[27] = tested on: Vibrio alginolyticus; assay: Bactericidal activity against Vibrio alginolyticus in aerobic condition; format: functional, organism-based; method in brief: as §2
[28] = tested on: Acinetobacter baumannii; assay: Bactericidal activity against Acinetobacter baumannii MRS in aerobic condition; format: functional, organism-based; method in brief: as §1
[29] = tested on: Escherichia coli; assay: Antimicrobial activity against Escherichia coli […] K88 after 18 to 24 hrs in aerobic condition by two-fold serial dilutions method; format: functional
Method in brief: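 Strains grown on LB at 37 °C aerobically, then in Mueller-Hinton broth overnight at 200 rpm and brought to log phase (OD600 ~0.6). About 10^5 bacteria/mL exposed to two-fold serial dilutions 0–500 µM, DMSO 0.2% final as control. Aerobic incubation at 37 °C for 18–24 h; OD600 read; MIC = lowest concentration inhibiting visible growth. n = 3.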

[30] = tested on: Citrobacter rodentium; assay: Antimicrobial activity against Citrobacter rodentium after 18 to 24 hrs in aerobic condition by two-fold serial dilutions method; format: functional; method in brief: as §4

| SMILES | Activity [1] | MIC [2] [µM] | MIC [3] [µM] | pIC50 [4] | Activity [4] | Activity [5] | Activity [6] | MIC [7] [µM] | Activity [8] | MIC [9] [µM] | Activity [10] | MIC [11] [µM] | Activity [12] | Activity [13] | MIC [14] [µM] | Activity [15] | MIC [16] [µM] | Activity [17] | MIC [18] [µM] | MIC [19] [µM] | further results |
| --- | --- | --- | --- | --- | --- | --- | --- | --- | --- | --- | --- | --- | --- | --- | --- | --- | --- | --- | --- | --- | --- |
| O=C1/C(=C/c2ccccc2)Oc2cc(O)cc(O)c21 | Active | 62.5 (≈ 15.9 µg/mL) | 500 (≈ 127 µg/mL) | 3.60 | Dose-dependent effect | Active | Active | > 500 | Active | > 500 | Active | > 500 | Active | Active | > 500 | Active | > 500 | Active | > 500 | 62.5 to 125 (≈ 15.9 to 31.8 µg/mL) | MIC [20]: 15.6 µM (≈ 3.97 µg/mL); Activity [21]: Active; Activity [22]: Active; Activity [23]: Active; Activity [24]: inactive; Activity [25]: Active; MIC [26]: > 500 µM; Activity [27]: Active; Activity [28]: Active; MIC [29]: > 500 µM; MIC [30]: > 500 µM |
| COc1cc(/C=C2\Oc3cc(O)cc(O)c3C2=O)ccc1OCc1ccccc1 | Active | > 500 | 62.5 (≈ 24.4 µg/mL) | 3.47 | Dose-dependent effect | Active | Active | > 500 | Active | > 500 | Active | > 500 | Active | Active | > 500 | Active | > 500 | Active | > 500 | 7.8 (≈ 3.05 µg/mL) | MIC [20]: 31.2 µM (≈ 12.2 µg/mL); Activity [21]: Active; Activity [22]: Active; Activity [23]: Active; Activity [24]: 30%; Activity [25]: Active; MIC [26]: > 500 µM; Activity [27]: Active; Activity [28]: Active; MIC [29]: > 500 µM; MIC [30]: > 500 µM |
| O=C1/C(=C/c2ccc(F)cc2)Oc2cc(O)cc(O)c21 | Active | > 500 | 500 (≈ 136 µg/mL) | 3.21 | Dose-dependent effect | Active | Active | > 500 | Active | > 500 | Active | > 500 | Active | Active | > 500 | Active | > 500 | Active | > 500 | 62.5 (≈ 17 µg/mL) | MIC [20]: 15.6 µM (≈ 4.25 µg/mL); Activity [21]: Active; Activity [22]: Active; Activity [23]: Active; Activity [24]: inactive; Activity [25]: Active; MIC [26]: > 500 µM; Activity [27]: Active; Activity [28]: Active; MIC [29]: > 500 µM; MIC [30]: > 500 µM |
